Data as given in ChEMBL document CHEMBL1144053, “Six triterpenoid saponins from Mmaesa laxiflora” (J Nat Prod, 1999).
Active and inactive are the calls of the source. The calls are words filed in the database; no cut-off is given here.

Tests used:
[1] = system: A549; test: Cytotoxicity against human A549 cells by MTT assay; assay type: functional, cell-based
In short: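 A-549 cells from NCI; standard MTT-based colorimetric cytotoxicity assay.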

[2] = Inhibition of tubulin polymerization at 10 mg/mL by tubulin assembly assay; design: scale not given: the % may be the effect or the level left
In short: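 Test compound added to cold (6 °C) tubulin solution; assembly started by shifting the temperature from 6 to 37 °C. Turbidity followed over time, with polymerization rate taken from the slope of the turbidity increase.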

[3] = Inhibition of tubulin polymerization at 1 ug/mL by tubulin assembly assay; design: scale not given: the % may be the effect or the level left
In short: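 Compound added to cold (6 °C) tubulin solution; assembly started by a temperature shift from 6 to 37 °C. Turbidity followed over time, with polymerization rate taken as the slope of the turbidity increase.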

| SMILES | Activity [1] | Activity [2] [%] | Activity [3] [%] |
| --- | --- | --- | --- |
| C/C=C(\C)C(=O)O[C@H]1CC(C)(C)C[C@H]2C3=CC[C@@H]4[C@@]5(C)CC[C@H](O[C@@H]6O[C@H](C(=O)O)[C@@H](O)[C@H](O[C@@H]7O[C@H](CO)[C@H](O)[C@H](O)[C@H]7O[C@@H]7O[C@@H](C)[C@H](O)[C@@H](O)[C@H]7O[C@@H]7O[C@@H](C)[C@H](O)[C@@H](O)[C@H]7O)[C@H]6O[C@@H]6O[C@H](CO)[C@@H](O)[C@H](O)[C@H]6O)C(C)(C)[C@@H]5CC[C@@]4(C)[C@]3(C)C[C@@H](OC(C)=O)[C@@]12CO | inactive | 41 | – |
| COc1cc2c(c(OC)c1OC)-c1ccc(OC)c(=O)cc1[C@@H](NC(C)=O)CC2 | – | – | 50 |
| C/C=C(\C)C(=O)O[C@H]1CC(C)(C)C[C@H]2C3=CC[C@@H]4[C@@]5(C)CC[C@H](O[C@@H]6O[C@H](C(=O)O)[C@@H](O)[C@H](O[C@@H]7O[C@H](CO)[C@H](O)[C@H](O)[C@H]7O[C@@H]7O[C@@H](C)[C@H](O)[C@@H](O)[C@H]7O[C@@H]7O[C@@H](C)[C@H](O)[C@@H](O)[C@H]7O)[C@H]6O[C@@H]6O[C@H](CO)[C@H](O)[C@H](O)[C@H]6O)C(C)(C)[C@@H]5CC[C@@]4(C)[C@]3(C)C[C@@H](O)[C@@]12CO | inactive | 41 | – |
| CCC/C=C\C(=O)O[C@H]1CC(C)(C)C[C@H]2C3=CC[C@@H]4[C@@]5(C)CC[C@H](O[C@@H]6O[C@H](C(=O)O)[C@@H](O)[C@H](O[C@@H]7O[C@H](CO)[C@H](O)[C@H](O)[C@H]7O[C@@H]7O[C@@H](C)[C@H](O)[C@@H](O)[C@H]7O[C@@H]7O[C@@H](C)[C@H](O)[C@@H](O)[C@H]7O)[C@H]6O[C@@H]6O[C@H](CO)[C@@H](O)[C@H](O)[C@H]6O)C(C)(C)[C@@H]5CC[C@@]4(C)[C@]3(C)C[C@@H](O)[C@@]12CO | inactive | 41 | – |
| CCC/C=C\C(=O)O[C@H]1CC(C)(C)C[C@H]2C3=CC[C@@H]4[C@@]5(C)CC[C@H](O[C@@H]6O[C@H](C(=O)O)[C@@H](O)[C@H](O[C@@H]7O[C@H](CO)[C@H](O)[C@H](O)[C@H]7O[C@@H]7O[C@@H](C)[C@H](O)[C@@H](O)[C@H]7O[C@@H]7O[C@@H](C)[C@H](O)[C@@H](O)[C@H]7O)[C@H]6O[C@@H]6O[C@H](CO)[C@H](O)[C@H](O)[C@H]6O)C(C)(C)[C@@H]5CC[C@@]4(C)[C@]3(C)C[C@@H](O)[C@@]12CO | inactive | 41 | – |
| C/C=C(\C)C(=O)O[C@H]1CC(C)(C)C[C@H]2C3=CC[C@@H]4[C@@]5(C)CC[C@H](O[C@@H]6O[C@H](C(=O)O)[C@@H](O)[C@H](O[C@@H]7O[C@H](CO)[C@H](O)[C@H](O)[C@H]7O[C@@H]7O[C@@H](C)[C@H](O)[C@@H](O)[C@H]7O[C@@H]7O[C@@H](C)[C@H](O)[C@@H](O)[C@H]7O)[C@H]6O[C@@H]6O[C@H](CO)[C@H](O)[C@H](O)[C@H]6O)C(C)(C)[C@@H]5CC[C@@]4(C)[C@]3(C)C[C@@H](OC(C)=O)[C@@]12CO | inactive | 41 | – |
| C/C=C(\C)C(=O)O[C@H]1CC(C)(C)C[C@H]2C3=CC[C@@H]4[C@@]5(C)CC[C@H](O[C@@H]6O[C@H](C(=O)O)[C@@H](O)[C@H](O[C@@H]7O[C@H](CO)[C@H](O)[C@H](O)[C@H]7O[C@@H]7O[C@@H](C)[C@H](O)[C@@H](O)[C@H]7O[C@@H]7O[C@@H](C)[C@H](O)[C@@H](O)[C@H]7O)[C@H]6O[C@@H]6O[C@H](CO)[C@@H](O)[C@H](O)[C@H]6O)C(C)(C)[C@@H]5CC[C@@]4(C)[C@]3(C)C[C@@H](O)[C@@]12CO | inactive | 41 | – |
